Source: PubChem (several laboratories)
ABHD5 PLIN5 PPI: ABHD5-PLIN5 interaction inhibitors, primary screen, cell lysate, split luciferase complementation, luminescence; inhibition, % at 4 µM; actives 0.78% (n = 360,000); Split G. princeps luciferase complementation, 4 h;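 active means inhibition above the mean inhibition across every tested compound plus 3 SD, cut at about 22% in these data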;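 further: 0% = DMSO only wells and the 100% control is not disclosed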
Beta2AR agonist: beta2AR agonists driving receptor internalization, primary screen, cell-based, FAP fluorogen, flow cytometry | Beta-2 adrenergic receptor (Homo sapiens), P07550 | Am2.2-beta2AR cells | response, % (test concentration not listed) | actives 0.43% (n = 340,000) | AID 504454, 2011;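 active means response above a set limit, near 3 SD of response in nonfluorescent compounds, cut at about 42% in these data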
TLR9-MyD88 inh: inhibitors of TLR9-MyD88 association in cells, primary screen, cell-based, CHO, BLA complementation, fluorescence | actives 0.21% (n = 340,000) | CCF4 FRET ratio | AID 504734, 2011 | inhibition, % at 4.98 µM;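 active means inhibition above the mean over all tested compounds plus 3 SD, cut at about 21% in these data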;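 further: 0% = DMSO only wells and 100% = clavulanate BLA inhibitor control wells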
TLR4-MyD88 BLA: inhibitors of TLR4-MyD88 association in cells, primary screen, cell-based, HeLa CL3-4, BLA complementation, FRET ratio | Toll-like receptor 4 (Homo sapiens) + Myeloid differentiation primary response protein … | HeLa CL3-4 TLR4/MyD88 BLA complementation | inhibition, % at 8.4 µM | actives 0.18% (n = 200,000); in the data active means inhibition above about 25%;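 further: 0% = vehicle and 100% = reference inhibitor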
NOD2 RIPK2 PPI: NOD2-RIPK2 binding disruptors in cells, primary screen, fluorescence, CHO cells, BLA complementation; Receptor-interacting serine/threonine-protein kinase 2 (Homo sapiens), O43353; CCF4 ratio; AID 624267, 2012; actives 0.38% (n = 360,000); inhibition, % at 4.98 µM; in the data active means inhibition above about 21%;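 further: 0% = vehicle only and 100% = reference blocker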
Target sequence (O43353 whole entry, looked up): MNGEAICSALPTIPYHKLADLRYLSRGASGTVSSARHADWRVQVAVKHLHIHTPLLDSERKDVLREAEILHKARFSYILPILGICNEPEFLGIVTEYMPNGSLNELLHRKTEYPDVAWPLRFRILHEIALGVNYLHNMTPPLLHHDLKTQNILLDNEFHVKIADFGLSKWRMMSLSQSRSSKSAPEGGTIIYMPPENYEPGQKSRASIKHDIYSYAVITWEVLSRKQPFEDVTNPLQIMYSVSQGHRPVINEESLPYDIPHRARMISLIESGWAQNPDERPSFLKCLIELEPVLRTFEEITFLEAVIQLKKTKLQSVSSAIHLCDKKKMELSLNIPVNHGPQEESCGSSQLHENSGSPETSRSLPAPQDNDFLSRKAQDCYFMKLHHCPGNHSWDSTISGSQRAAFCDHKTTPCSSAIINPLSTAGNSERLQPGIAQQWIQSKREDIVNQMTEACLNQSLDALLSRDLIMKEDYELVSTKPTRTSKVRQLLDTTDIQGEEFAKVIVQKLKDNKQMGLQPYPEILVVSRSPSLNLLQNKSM
Dynein transport: inhibitors of GR-EGFP nuclear translocation, primary screen, dynein cargo transport inhibitor project, imaging, high-content, 3617.4 mouse cells. test concentration mostly 20 µM; stimulated with dexamethasone, 1 µM; hits give low values. z-score, hits read low. actives 0.47% (n = 220,000);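 active means plate z-score of nuclear minus cytoplasmic receptor signal below a set negative limit, without overly bright fluorescence or cell loss, cut at about -3.5 in these data, passing the limit was not always enough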;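 further: z-score of nuclear minus cytoplasmic ring GR-EGFP intensity difference per well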
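Buffer or medium: tet-free, stripped-serum medium; Also added: dexamethasone, 1.0 µM final; Technique: high-content fluorescence imaging after fixation; Times: 48 h induction, 1 h compound, 30 min dex at 37 °C; Read-out: per-cell GR-EGFP intensity, nucleus versus surrounding cytoplasmic ring, well-averaged.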
Beta2AR ag CP1: beta2AR agonists via receptor internalization, confirmation, cell-based, FAP fluorogen, flow cytometry, single point, cherry pick 1. shares compounds with Beta2AR agonist. Am2.2-beta2AR cells, FAP surface receptor; hits give low values. percent response (surface receptor), % at 10 µM. actives 25% (n = 1,100);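 active means surface receptor percent response at or below 58%, roughly 3 SD from nonfluorescent compounds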
B2AR FAP counter: fluorescence artifact in beta-2AR agonist FAP counterscreen; 1,100 tested, under 10 active; AID 588765; calls only at 10 µM; shares compounds with Beta2AR agonist; Am2.2 cells, FAP fluorogen flow cytometry; hits give low values;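 active means percent response below a set limit in fluorescence channel 1 and below 50% in channel 8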
The depositor's hits bear a star; i = inactive; x = no result shown; ! = not confirmed by another sample. Shown are actives, neighbours in structure and some others; about 1.6% of the full set was active somewhere.

SMILES | ABHD5 PLIN5 PPI | Beta2AR agonist | TLR9-MyD88 inh | TLR4-MyD88 BLA | NOD2 RIPK2 PPI | Dynein transport | Beta2AR ag CP1 | B2AR FAP counter
COc1ccc(CC(=O)Nc2cccc(-c3nnc(-c4ccc(C)cc4)o3)c2)cc1OC | 1 | 50* | 2 | 9 | -3 | -0.87 | 107 | i
CCOC(=O)[C@H]1[C@H]2COc3ccc(C)cc3[C@@H]2N2C(=O)CN(Cc3ccc(C)cc3)C(=O)[C@@]12C | -4 | -4 | -1 | x | -5 | x | x | x
CCOC(=O)c1ccc(NC(=O)Cn2nnc(-c3ccccc3)n2)cc1 | -4 | 64* | 7 | -4 | 6 | 0.41 | 1.2* | i
COc1ccccc1CNC(=O)CCn1c(=O)[nH]c2ccsc2c1=O | 5 | 2 | 2 | 7 | -5 | 0.31 | 54*! | i
O=C1c2ccc([N+](=O)[O-])cc2C(=O)N1c1ccc(Cl)cn1 | 4 | -6 | -22 | 10 | -7 | -0.69 | x | x
Cc1ccc(C)c(OCCCNCc2ccccc2)c1 | 8 | 11 | -4 | x | 5 | x | x | x
COc1ccc(/C=C2\SC(=O)NC2=S)cc1OC | -8 | 19 | 5 | 0 | -8 | -0.41 | x | x
COc1ccc(Cn2c(SCc3cc(C)ccc3C)nc3cc(OC)c(OC)cc3c2=N)cc1 | 2 | 43* | 4 | 4 | 4 | 1.5 | 20* | i
CN1CCN(C2Cc3cc(F)ccc3Sc3ccc(Cl)cc32)CC1 (configuration not stated) | 13 | 11 | -2 | x | 6 | x | x | x
Cc1ccc(-c2nnc(Cc3ccc(Cl)cc3)o2)cc1 | -6 | -21 | 4 | 4 | -11 | -0.11 | x | x
CCCCNC(=O)c1nc(C2CCN(S(=O)(=O)c3ccc(F)c(F)c3)CC2)oc1-c1ccccc1 | 7 | x | x | x | -4 | x | x | x
CN1CCN(C2=C(Cl)C(=O)N(C3CCCCC3)C2=O)CC1 | -6 | -12 | -1 | 18 | 3 | -0.56 | x | x
O=c1cc(CN2CCN(c3ccccc3F)CC2)c2ccccc2o1 | -7 | x | x | x | -6 | x | x | x
Cc1ccc(S(=O)(=O)N2C[C@H]3C(=O)C[C@@H](c4ccccc4F)N(S(=O)(=O)c4ccc(C)cc4)[C@H]3C[C@H]2c2ccccc2F)cc1 | 20 | x | x | x | -14 | x | x | x
CCOc1cc(CNCCc2ccc(S(N)(=O)=O)cc2)ccc1OCc1ccc(Cl)cc1 | 28* | 50* | 0 | 9 | 15 | 0.58 | 31* | i
Cc1cccc(OCC(=O)Nc2ccc3c(c2)nc(CCN2CCN(C)CC2)n3C)c1 | -2 | -1 | -4 | -2 | -9 | 0.6 | 112 | i
COc1cc(CNCCc2ccc(S(N)(=O)=O)cc2)ccc1OCc1ccc(Cl)cc1 | 15 | 55* | -3 | 3 | -5 | -0.24 | 93 | i
CN1C(=O)C(CC#N)(C2(CC#N)C(=O)N(C)c3ccccc32)c2ccccc21 (configuration not stated) | -5 | 1 | -1 | x | -10 | x | x | x
Cc1ccc(NC(=O)CNC(=O)c2ccco2)c(Cl)c1 | -6 | 3 | 1 | x | 0 | x | x | x
CC(=O)Nc1ccc(-c2cn3c(n2)SCC3)cc1 | -11 | 60* | -5 | x | 0 | x | 53* | i
C[C@H]1CN([C@@H](C)CO)C(=O)CCCn2nncc2CO[C@H]1CN(C)C(=O)Nc1ccnc(N2CCOCC2)c1 | -5 | x | -4 | x | -22 | x | x | x
O=C(O)C(Cc1ccccc1)N1C(=O)CCC1=O (configuration not stated) | -4 | 0 | 0 | -11 | 3 | -0.34 | x | x
CCC[C@H]1CN(c2ccc(Br)cc2)C(=O)[C@@H]1CC(=O)NC | -3 | x | -1 | x | -14 | x | x | x
Cc1cc(C)n2c(Br)c(CSc3nc4ccccc4s3)nc2n1 | -10 | 47* | -5 | 0 | 0 | 0.35 | 79 | i
Brc1ccc(-c2nnc(Cc3ccccc3)o2)cc1 | -7 | -14 | x | x | 7 | 0.96 | 133 | i
SMILES | ABHD5 PLIN5 PPI | Beta2AR agonist | TLR9-MyD88 inh | TLR4-MyD88 BLA | NOD2 RIPK2 PPI | Dynein transport | Beta2AR ag CP1 | B2AR FAP counter
C#CC(c1ccccc1)(c1ccccc1)n1ccnc1 | 5 | x | 2 | x | -3 | x | x | x
CCOC(=O)C1(C)CCCN(C(=O)c2ccc3ccccc3c2)C1 (configuration not stated) | 1 | x | x | x | 3 | x | x | x
Cc1ccc(CN(C)c2nc(-c3cccnc3)nc3ccccc23)o1 | 17 | 45* | -9 | x | -4 | x | 104 | i
O=C(O)c1ccc(N/N=C/c2cn(Cc3ccc(F)cc3)c3ccccc23)cc1 | -1 | 28 | 0 | x | 0 | -0.95 | x | x
CCOC(=O)N1CCN(C(C(=O)NC2CCCC2)c2cccc(OC)c2OC)CC1 (configuration not stated) | -13 | x | x | x | 1 | x | x | x
C[C@H]1CNC(=O)c2c(C(=O)NC3CCN(C(=O)OC(C)(C)C)CC3)ncn21 | 1 | x | x | x | -8 | x | x | x
Cc1ccc(OCC(=O)c2cc(C)c(C)cc2C)c([N+](=O)[O-])n1 | -7 | -9 | -4 | -3 | -2 | -0.87 | x | x
CC(C)Cc1nc2oc3c(NCC4CCCO4)ncnc3c2c2c1CCC2 (configuration not stated) | 2 | 1 | -4 | 8 | 3 | -0.59 | x | x
O=C(NCC(c1cccs1)N1CCOCC1)c1ccccc1NS(=O)(=O)c1ccc(Cl)c([N+](=O)[O-])c1 (configuration not stated) | -6 | 63* | -6 | -9 | 0 | -1.5 | 94 | i
Cc1ccc(N(C)S(=O)(=O)c2cc(-c3cnc(C4CC4)o3)ccc2C)cc1 | -4 | 104* | -2 | x | -6 | x | 1.5* | i
Cc1ccc(C(=O)Nc2ccccc2[N+](=O)[O-])cc1S(=O)(=O)N1CCOCC1 | -3 | 7 | -2 | x | 10 | x | x | x
COc1ccc2nc(NC(=O)CSc3nnc(N)s3)sc2c1 | -5 | 75* | -3 | 5 | 11 | 0.4 | 78 | i
